Screening results (PubChem BioAssay)
RGS4 act = potentiators or activators of RGS4. B-score at 10 µM. 310,000 compounds, 0.92% hits. HEK293 M3R/inducible RGS4, carbachol calcium flux Fluo4; active compounds read low;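 active means B-score of the integrated calcium signal more than 4 SD below the library mean, with starting fluorescence not abnormally high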;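 further: negative B-score means reduced calcium response which marks RGS4 activation or potentiation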
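System: HEK293 FlpIn-TREx cells, stable M3R, doxycycline-inducible RGS4. Timing: overnight RGS4 induction, 30 min dye load 37 °C, 20 min compound RT. Also added: carbachol, ECmax concentration. Measured by: Fluo4 fluorescence kinetic imaging of calcium. Evaluation: integrated calcium ratio converted to B score.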
RGS4 inh = human RGS4 inhibition | P49798 | HEK293 M3R/RGS4 inducible, Fluo-4 calcium flux; active compounds read high; triggered by carbachol at its EC20 | B-score at 10 µM | 310,000 compounds, 0.45% hits | AID 463165;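 active means B-score, a plate-corrected calcium signal, over three deviations above library mean, with baseline fluorescence within five deviations of library mean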;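 further: RGS4 expression induced by doxycycline in cells with stable M3 receptor; B-score is computed from the integrated fluorescence ratio over baseline after carbachol; higher B-score means a larger calcium signal and so more RGS4 inhibition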
Target sequence (P49798 whole entry, looked up): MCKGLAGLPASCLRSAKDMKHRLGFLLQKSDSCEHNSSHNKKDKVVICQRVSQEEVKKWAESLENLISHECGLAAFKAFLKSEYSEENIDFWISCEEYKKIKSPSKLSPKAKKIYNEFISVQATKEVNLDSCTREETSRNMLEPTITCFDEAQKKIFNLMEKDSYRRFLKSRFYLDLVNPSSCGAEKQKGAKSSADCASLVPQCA
MrgX1 allo act = human MrgX1 positive allosteric modulation, primary screen; 310,000 compounds, 0.63% hits; MrgX1-HEK293, Fluo-4 calcium flux, FDSS; active compounds read high; Q96LB2; B-score at 10 µM;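 active means plate-corrected calcium response at least 3 library SD above typical, normal starting fluorescence, not activating the receptor alone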;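 further: compound read alongside a low EC10 to EC30 dose of BAM8-22 agonist; peak minus trough fluorescence over baseline measured at the second addition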
Target sequence (Q96LB2 whole entry, looked up): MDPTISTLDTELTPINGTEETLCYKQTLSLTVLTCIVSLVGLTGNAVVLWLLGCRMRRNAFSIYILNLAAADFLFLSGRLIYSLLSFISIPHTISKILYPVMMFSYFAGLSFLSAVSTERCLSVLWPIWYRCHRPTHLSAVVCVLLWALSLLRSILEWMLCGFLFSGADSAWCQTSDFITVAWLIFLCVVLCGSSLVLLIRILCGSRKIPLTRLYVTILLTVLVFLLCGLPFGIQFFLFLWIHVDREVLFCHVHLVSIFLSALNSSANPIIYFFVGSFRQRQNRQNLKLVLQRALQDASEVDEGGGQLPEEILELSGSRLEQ
MrgX1 antagonist = antagonists of human MrgX1 receptor | B-score at 10 µM | 310,000 compounds, 1.3% hits | Q96LB2 | AID 588676 | MRGX1-HEK293 calcium flux, Fluo-4, BAM8-22 antagonism; active compounds read low;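 active means calcium-response B-score plate-corrected more than 3 library SD below zero, starting fluorescence within 5 deviations, no agonist response on first addition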;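 further: peak minus trough fluorescence over baseline after final BAM8-22 challenge near maximal dose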
MrgX1 agonist = human MrgX1 receptor agonism, primary screen | MrgX1-HEK293 cells, Fluo-4 calcium fluorescence, agonist mode; active compounds read high | B-score at 10 µM | 310,000 compounds, 0.44% hits | Q96LB2;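 active means calcium response B-score plate-corrected fluorescence ratio at least 3 library SD, with starting fluorescence B-score inside 5 SD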
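Test system: HEK293 cells stably expressing human MrgX1 receptor; Input: fifteen thousand cells per well; Dosing: compound delivered in addition one of three; Schedule: overnight seeding, then 1 h dark dye loading; Technique: Fluo-4 NW calcium fluorescence; Measure: B-scored fluorescence response ratio; Controls: positive and negative controls per plate.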
MrgX1 ant reconf = human MrgX1 receptor antagonism, re-confirmation screen; shares compounds with MrgX1 antagonist; MrgX1-HEK293, BAM8-22 calcium flux, Fluo-4; active compounds read low; remaining BAM8-22 calcium response % of control (active compounds read low), % at 10 µM; 2,300 compounds, 19% hits;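 active means remaining agonist calcium response no higher than 100% minus 3 SD of agonist-only control wells, with starting fluorescence near control levels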;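 further: agonist BAM8-22 given at a near maximal EC90 to ECmax level; peak minus minimum fluorescence divided by baseline after agonist addition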
HEK293 Ca flux = MrgX1 antagonist counter-screen hit in parental HEK293 cells; shares compounds with MrgX1 antagonist; fluorescence ratio F(max-min)/F0 at 10 µM; AID 624111; Fluo-4 calcium fluorescence, FDSS; 4,000 compounds, 2% hits;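 active means duplicate-averaged calcium fluorescence ratio at least three times the standard deviation of buffer wells, a nonspecific response in parental cells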
HEK293 Ca counter = counter-screen for MrgX1 allosteric activators: effect in parental HEK293 cells. AID 624114. parental HEK293 calcium flux, Fluo-4 fluorescence ratio; active compounds read high. 4,000 compounds, 0.4% hits. fluorescence ratio F(max-min)/F0 at 10 µM. shares compounds with MrgX1 antagonist;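 active means calcium fluorescence ratio, averaged over duplicates, at least 3 SD of the buffer-well ratio, meaning a nonspecific response in receptor-free cells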;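 further: untransfected parental HEK293 lacking MrgX1 used as counterscreen for MrgX1 allosteric activators; fluorescence change taken during the second addition on a kinetic imager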
HEK293 Ca cntr2 = counter-screen for MrgX1 activators: effect in parental HEK293 cells. shares compounds with MrgX1 antagonist. Fluo-4 calcium fluorescence (FDSS); active compounds read high. fluorescence ratio F(max-min)/F0 at 10 µM. 4,000 compounds, 8.7% hits;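 active means calcium fluorescence ratio at least three times the spread of buffer wells, meaning a non-specific response in parental cells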
Numbers without * were called inactive; i = inactive; x = not tested or not shown. Most compounds without a hit are left out; they make up all but 3.5% or so of the library.

SMILES	RGS4 act	RGS4 inh	MrgX1 allo act	MrgX1 antagonist	MrgX1 agonist	MrgX1 ant reconf	HEK293 Ca flux	HEK293 Ca counter	HEK293 Ca cntr2
O=C(CCl)Nc1cccc(Oc2cnccn2)c1	i	i	i	i	i	x	x	x	x
Cc1ccc(S(=O)(=O)N(C)c2ccc(C(=O)N3CCN(Cc4ccc5c(c4)OCO5)CC3)cc2)cc1	i	i	i	-5.2*	i	i	i	i	i
COC(=O)c1sc(-c2ccc(Cl)cc2)cc1NC(=O)COCC(=O)O	i	i	i	i	i	x	x	x	x
CC1CCc2c(C(=O)NCc3ccccn3)csc2C1 (stereo not given)	i	i	i	i	i	x	x	x	x
CC(C)N(Cc1ccccc1)C(=O)C1CCN(c2ncnc3c2nc2n3CCCCC2)CC1	i	i	i	-4.8*	i	i	i	i	57*
Cc1cc(C)n(CCNC(=O)CC2C(=O)NCCN2CC2CCCCC2)n1 (stereo not given)	i	i	i	i	i	x	x	x	x
CSc1ccc(CN2CCN(Cc3ccccc3)C(CCO)C2)cc1 (stereo not given)	i	i	i	-4.8*	i	83%*	i	i	i
CCN(CC)S(=O)(=O)c1ccc(C(=O)Nc2cc3oc4ccccc4c3cc2OC)cc1	i	i	i	-6.8*	i	i	i	i	i
CC(=O)Nc1n[nH]c(-c2ccc(C)cc2)c1C	i	i	i	-5.4*	i	i	i	i	i
COc1ccc(C2NC(=O)NC(c3ccccc3)=C2c2nc3ccccc3s2)cc1 (stereo not given)	i	i	i	i	i	x	x	x	x
O=C(CSc1nnc(NC(=O)c2cc(Br)ccc2Cl)s1)NCC1CCCO1 (stereo not given)	i	i	i	-13*	i	i	i	i	i
CCOc1ccc(C(=O)NCC2CCCN2S(=O)(=O)c2cccs2)cc1 (stereo not given)	i	i	i	i	i	x	x	x	x
Cn1c(=O)c2c(SCC(=O)N3CCCC3)nc(-c3ccccc3)nc2n(C)c1=O	i	i	i	-6*	i	i	i	i	i
COc1ccc(OCc2nnc(SCC(=O)NC3CCCCC3)o2)cc1	i	i	i	i	i	x	x	x	x
CCCCn1c(SCC(=O)Nc2nnc(C)s2)nnc1-c1ccncc1	i	i	i	i	i	x	x	x	x
CCn1c(SCC(=O)Nc2cc(C)on2)nc2c1c(=O)n(C)c(=O)n2C	i	i	i	-7*	i	i	i	i	i
Cc1cccc(COc2ccccc2C(=O)NC2CCC(O)CC2)c1 (stereo not given)	i	i	i	-10*	i	i	i	i	i
O=c1cc[nH]c2c1ccc1cccnc12	i	i	i	i	i	x	x	x	x
COCCCNC(=O)C1CC(=O)N(C2CCCC2)C1 (stereo not given)	i	i	i	-4.8*	i	i	i	i	i
Clc1cccc(N2CCN(Cc3ccc(Br)o3)CC2)c1	i	i	i	i	i	x	x	x	x
NC(=O)C1CCN(CC(=O)Nc2cccnc2Cl)CC1	i	i	i	i	i	x	x	x	x
CSc1nc(N)nc(-c2cccs2)c1C#N	i	i	i	i	i	x	x	x	x
O=C(CCCn1nnnc1CN1CCOCC1)N1CCN(c2ccccc2F)CC1	i	i	i	i	i	x	x	x	x
